Values after ≈ are worked out from the molar mass of the structure shown. Active and inactive are the calls of the source. The rule behind the calls is not given here.

In test [1] the test system is Mycolicibacterium smegmatis. As to the kind of experiment: Antibacterial activity against Mycobacterium smegmatis ATCC 14468 after 36 hrs visualized by MTT staining by broth macrodilution assay. The format is functional. As to conditions: ATCC 14468, 36 h. A digest of the protocol:
(§1)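 Broth macrodilution adapted from NCCLS. E. coli and B. subtilis grown in Mueller-Hinton broth; M. smegmatis in Middlebrook 7H9 with 0.2% glycerol and ADC enrichment. Inocula were set to a 0.5 McFarland standard, giving a final density of 5.0 · 10⁵ cfu/mL. Incubated at 37 °C for 36 h and the MIC recorded.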

Test [2] has as its system Mycolicibacterium smegmatis. Put plainly: Antibacterial activity against Mycobacterium smegmatis ATCC 14468 assessed as inhibition zone diameter at 20 mg/mL after 24 hrs by Kirby-Bauer disk diffusion assay. To be noted: for zone of inhibition at 20000 µg/mL: ATCC 14468, 24 h, read-out: IZ. The format is functional. In outline: (§2)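 Disk diffusion adapted from NCCLS. M. smegmatis was pre-grown about 24 h in 7H9 with 0.2% glycerol and ADC at 37.5 °C and 160 rpm, to OD₆₀₀ 0.27. It was swabbed onto Lennox or 7H10 agar with 0.5% glycerol and OADC. DMSO solutions (20 or 10 mg/mL) or control went onto 6 mm paper disks. Plates were incubated at 37 °C for 24 h, rechecked at day 6, and zone diameters measured in mm by ruler.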

The subject of test [3] is Mycolicibacterium smegmatis. As to the kind of experiment: Antibacterial activity against Mycobacterium smegmatis ATCC 14468 assessed as inhibition zone diameter at 10 mg/mL after 24 hrs by Kirby-Bauer disk diffusion assay. To be noted: for zone of inhibition at 10000 µg/mL: ATCC 14468, 24 h, read-out: IZ. The format is functional. In outline: as §2
For orientation: Agar diffusion results depend on both activity and mobility in agar.

The next test relates to Escherichia coli. Put plainly: Antibacterial activity against Escherichia coli ATCC 23722 after 36 hrs visualized by MTT staining by broth macrodilution assay. The format is functional. As to conditions: ATCC 23722, 36 h. In outline: as §1
A further test concerns Bacillus subtilis. As to the kind of experiment: Antibacterial activity against Bacillus subtilis ATCC 6633 after 36 hrs visualized by MTT staining by broth macrodilution assay. It counts as functional. To be noted: ATCC 6633, 36 h. In outline:
as §1

For test [4], the target named is Diacylglycerol acyltransferase/mycolyltransferase Ag85C (Mycobacterium tuberculosis) (UniProt P9WQN9). As to the kind of experiment: Inhibition of mycolyltransferase activity of Mycobacterium tuberculosis antigen 85C at 1 to 20 mM by UV-visible absorption spectroscopy. A digest of the protocol:
(§3)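 Purified ag85C (M. tuberculosis) in 10 mM Tris–HCl pH 7.5, 2 mM EDTA, 1 mM DTT, added to start the reaction. The mix holds sodium phosphate buffer, β-glucosidase, dextrose and the glucose-based p-nitrophenyl substrate analogue (stock 0.1–2.5 mM, in 10% v/v DMSO); test compound is added in DMSO. The coupled release of p-nitrophenolate is read at 405 nm every 20 s for 1 h, and activity is compared by the slopes.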

For test [5] the target is unchanged. As to the kind of experiment: Inhibition of mycolyltransferase activity of Mycobacterium tuberculosis antigen 85C by UV-visible absorption spectroscopy. A digest of the protocol:
as §3

Diacylglycerol acyltransferase/mycolyltransferase Ag85C (Mycobacterium tuberculosis), sequence (P9WQN9 whole entry): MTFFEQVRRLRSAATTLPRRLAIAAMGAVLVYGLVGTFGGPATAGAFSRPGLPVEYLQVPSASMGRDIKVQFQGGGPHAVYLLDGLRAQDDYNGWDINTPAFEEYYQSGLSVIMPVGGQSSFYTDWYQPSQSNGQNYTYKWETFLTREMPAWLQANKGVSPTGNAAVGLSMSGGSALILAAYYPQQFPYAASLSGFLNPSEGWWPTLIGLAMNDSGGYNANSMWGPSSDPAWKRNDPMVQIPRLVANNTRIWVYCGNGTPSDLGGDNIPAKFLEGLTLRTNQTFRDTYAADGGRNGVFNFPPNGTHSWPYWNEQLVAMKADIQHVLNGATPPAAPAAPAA

The compound `NNC(=O)c1ccncc1` [ISONIAZID] came in with an MIC in test [1] of 2 µg/mL (≈ 0.0146 mM).
In the case of `CCCCSC[C@H]1O[C@@H](OC)[C@@H](O)[C@@H]1O`, the outcome in test [2], in test [3] and in test [4] was inactive. For the same compound, the MIC (against Escherichia coli; in the test on Bacillus subtilis; in test [1]) was over 1020 µg/mL in each case.
For the compound `CCCCSC[C@H]1O[C@H](OC)[C@@H](O)[C@@H]1O`, the result in test [2] and in test [3] was inactive. Further, the MIC (against Escherichia coli; with Bacillus subtilis; in test [1]) was over 1020 µg/mL in each case.
For the compound `CCCCCCCCSC[C@H]1O[C@H](OC)[C@@H](O)[C@@H]1O`, the zone of inhibition at 20000 µg/mL in test [2] was 17.5 mm. Further, the zone of inhibition at 10000 µg/mL in test [3] was determined as 14.5 mm. For the same compound, the minimum inhibitory concentration (MIC) was over 1020 µg/mL in the test with Escherichia coli, 128 µg/mL (≈ 0.438 mM) against Bacillus subtilis and 256 µg/mL (≈ 0.875 mM) in test [1]. Moreover, the result in test [5] was Active.
Take `CCCCCCSC[C@H]1O[C@H](OC)[C@@H](O)[C@@H]1O`: the outcome in test [2] and in test [3] was inactive. Further, the figures for the MIC (against Escherichia coli; against Bacillus subtilis; in test [1]) were over 1020 µg/mL, over 1020 µg/mL and 1020 µg/mL (≈ 3.87 mM), respectively. Further, in test [5], the outcome was Active.
Take `CCCCCCSC[C@H]1O[C@@H](OC)[C@@H](O)[C@@H]1O`: the outcome in test [2] and in test [3] was inactive. Besides, the minimum inhibitory concentration (MIC) in the test on Escherichia coli is over 1020 µg/mL; against Bacillus subtilis it was over 1020 µg/mL; in test [1], 1020 µg/mL (≈ 3.87 mM). In test [5], the result was Active.
For `CCCCCCCCSC[C@H]1O[C@@H](OC)[C@@H](O)[C@@H]1O`, in test [2], the zone of inhibition at 20000 µg/mL is 13.5 mm. Further, the zone of inhibition at 10000 µg/mL in test [3] is 7.5 mm. Moreover, the MIC against Escherichia coli is over 1020 µg/mL; in the test on Bacillus subtilis, 512 µg/mL (≈ 1.75 mM); in test [1] it was 512 µg/mL (≈ 1.75 mM). In test [5], the result was Active.

The term MIC denotes the lowest concentration that inhibits growth of the organism. A low value points to a more susceptible organism.

These data come from ChEMBL document CHEMBL1150325, “Synthesis of methyl 5-S-alkyl-5-thio-D-arabinofuranosides and evaluation of their antimycobacterial activity” (2008).
